According to ChEMBL document CHEMBL4177752, “Discovery of Novel Schizocommunin Derivatives as Telomeric G-Quadruplex Ligands That Trigger Telomere Dysfunction and the Deoxyribonucleic Acid (DNA) Damage Response” (J Med Chem, 2018):
Activity calls are given as the source filed them. No cut-off for these calls is given here.

What was measured:
[1] = test system: Quadruplex DNA; assay: Stabilization of F21T telomeric G-quadruplex DNA (unknown origin) assessed as change in melting temperature at 1 uM by FRET assay; assay type: nucleic-acid assay
Summary of the method: (§1)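 FRET melting: 0.2 µM F21T or F10T (FAM/TAMRA-labelled), with or without 1.0 µM ligand, in 10 mM Tris-HCl pH 7.4 with 60 mM KCl. Excitation 470 nm, emission 530 nm, read every 1 °C from 37–99 °C at 1 °C/min with a 30 s hold. ΔTm = Tm(DNA+ligand) − Tm(DNA).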

[2] = Stabilization of F10T hairpin duplex DNA (unknown origin) assessed as change in melting temperature at 1 uM by FRET assay; summary of the method: as §1
[3] = test system: Quadruplex DNA; assay: Stabilization of F21T telomeric G-quadruplex DNA (unknown origin) at 1 uM in presence of non-fluorescent duplex DNA ds26 by FRET assay; assay type: nucleic-acid assay
Summary of the method: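 Competition FRET: 0.2 µM F21T with 1 µM ligand, plus or minus unlabelled duplex ds26 at 3 µM (15-fold) or 10 µM (50-fold), in 10 mM Tris-HCl pH 7.4 with 60 mM KCl. Melting monitored at 470/530 nm over 37–99 °C.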

[4] = target: Quadruplex DNA; assay: Binding affinity to HTG21 telomeric G-quadruplex DNA (unknown origin) by SPR method; assay type: nucleic-acid assay
Summary of the method: (§2)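 SPR: biotinylated HTG21 or hairpin DNA (200 nM) was folded in 50 mM Tris-HCl pH 7.4 with 100 mM KCl and captured to about 1,000 RU on an NLC chip against a blank reference cell. Ligand at 0.625–40 µM was injected at 25 µL/min (400 s association, 300 s dissociation) at 25 °C. The chip was regenerated with 1 M KCl and blank sensorgrams were subtracted.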

[5] = Binding affinity to hairpin duplex DNA (unknown origin) at 40 uM by SPR method; summary of the method: as §2
[6] = test system: HeLa; assay: Antiproliferative activity against human HeLa cells after 48 hrs by MTT assay; assay type: functional, cell-based
Summary of the method: (§3)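 Cells seeded at 5.0×10^3 per well and exposed to a range of compound concentrations for 48 h. MTT (2.5 mg/mL solution) was then added for 4 h, formazan was dissolved in DMSO, and OD was read at 570 nm. HL-60 was grown in RPMI-1640 with 10% FBS, the other lines in DMEM with 10% FBS, at 37 °C and 5% CO2. Triplicates; IC50 taken from mean OD versus concentration curves.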

[7] = test system: SiHa; assay: Antiproliferative activity against human SiHa cells after 48 hrs by MTT assay; assay type: functional, cell-based; summary of the method: as §3
[8] = test system: HL-60; assay: Antiproliferative activity against human HL60 cells after 48 hrs by MTT assay; assay type: functional, cell-based; conditions: HL-60, 48 h; summary of the method: as §3
[9] = test system: A549; assay: Antiproliferative activity against human A549 cells after 48 hrs by MTT assay; assay type: functional, cell-based; conditions: A549, 48 h; summary of the method: as §3
[10] = test system: U2OS; assay: Antiproliferative activity against human U2OS cells after 48 hrs by MTT assay; assay type: functional, cell-based; summary of the method: as §3
[11] = Inhibition of telomerase (unknown origin) by TRAP-LIG assay; design: species or system Homo sapiens
[12] = Binding affinity to hairpin duplex DNA (unknown origin) by SPR method; summary of the method: as §2
[13] = test system: Quadruplex DNA; assay: Stabilization of telomeric G-quadruplex DNA in human SiHa cells assessed as increase in BG4 foci per nucleus at 2 uM after 24 hrs by DAPI staining-based immunofluorescence method relative to control; assay type: cell-based
Summary of the method: (§4)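 Cells were treated 24 h with 2 µM compound or 0.1% DMSO, then fixed (4% paraformaldehyde), permeabilized (0.5% Triton X-100) and blocked (5% goat serum). Staining used BG4 (80 ng/µL, 37 °C 3 h) with anti-FLAG, and/or γ-H2AX, TRF2 or POT1 antibodies at 4 °C overnight. Alexa 488/555 secondaries and DAPI followed. Foci or co-localized foci per nucleus were counted by confocal microscopy; mean ± SEM, two-tailed unpaired t test.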

[14] = test system: Quadruplex DNA; assay: Stabilization of telomeric G-quadruplex DNA in human U2OS cells assessed as increase in BG4 foci per nucleus at 2 uM after 24 hrs by DAPI staining-based immunofluorescence method; assay type: cell-based; summary of the method: as §4
[15] = test system: Quadruplex DNA; assay: Stabilization of telomeric G-quadruplex DNA in human SiHa cells assessed as induction of DNA damage response by measuring gamma-H2AX foci formation per nucleus at 2 uM after 24 hrs by DAPI staining-based immunofluorescence method relative to control; assay type: cell-based; summary of the method: as §4
[16] = test system: U2OS; assay: Cell cycle arrest in human U2OS cells at 1 uM after 12 hrs by propidium iodide staining-based flow cytometric method; assay type: functional
Summary of the method: (§5)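 SiHa or U2OS cells (2.0×10^5 per well) were treated with compound or DMSO for 12 h, fixed in ice-cold 70% ethanol overnight, and stained with 50 µg/mL PI plus RNase A for 30 min at room temperature in the dark. 10,000 events were collected by flow cytometry to give the phase distribution.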

[17] = test system: SiHa; assay: Cell cycle arrest in human SiHa cells at 1 uM after 12 hrs by propidium iodide staining-based flow cytometric method; assay type: functional; summary of the method: as §5
[18] = test system: Mus musculus; assay: Toxicity in BALB/C-nu/nu mouse xenografted with human SiHa cells assessed as decrease in body weight at 1 mg/kg, ip administered daily for 3 weeks measured everyday during compound dosing; assay type: organism-based; conditions: in vivo, 504 h
Summary of the method: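 SiHa cells (1×10^7 per 100 µL, serum-free DMEM) were injected subcutaneously. Grown tumors were divided into pieces and implanted into BALB/C-nu/nu mice. Caliper volume (1/2 × L × W²) and body weight were recorded daily; tumors were weighed at the end.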

Structure (SMILES)	ΔTm [1] [°C]	ΔTm [2] [°C]	Activity [3]	Kd [4] [µM]	Activity [5]	IC50 [6] [µM]	IC50 [7] [µM]	IC50 [8] [µM]	IC50 [9] [µM]	IC50 [10] [µM]	IC50 [11] [µM]	Kd [12] [µM]	Activity [13]	Activity [14]	Activity [15]	Activity [16]	Activity [17]	Activity [18]
CN(C)CCCNc1cc2nc(/C=C3\C(=O)Nc4cc(N5CCN(C)CC5)c(F)cc43)[nH]c(=O)c2cc1F	24.6	0.1	Active	7.6	inactive	17.6	4.9	3.8	5.9	9	12.3							
CN(C)CCNc1cc2nc(/C=C3\C(=O)Nc4cc(N5CCN(C)CC5)c(F)cc43)[nH]c(=O)c2cc1F	22.5	0.3		6.2		7.7	11.4	2.8	6	5.7		15						
CN(C)CCCNc1ccc2c(=O)[nH]c(/C=C3\C(=O)Nc4ccccc43)nc2c1	8.4	0.1	Active	> 40	inactive	42.5	27.6	4.1	19.6	20.4	> 40		inactive	inactive	inactive	inactive	inactive	
COc1cccc2c1C(=O)c1c(O)c3c(c(O)c1C2=O)C[C@@](O)(C(=O)CO)C[C@@H]3O[C@H]1C[C@H](N)[C@H](O)[C@H](C)O1 [DOXORUBICIN]																		Toxic
CN1CCN(c2cc3c(cc2F)/C(=C/c2nc4cc(NCCN5CCCCC5)c(F)cc4c(=O)[nH]2)C(=O)N3)CC1	21.4	0.2		8.8		2.8	4.4	2.9	1.4	5.3		16						
CN(C)CCCNc1cc2nc(/C=C3/C(=O)Nc4cc(N5CCN(C)CC5)ccc43)n(C)c(=O)c2cc1F	7.4	0.1		30		14	14	30.6	15.4	12.5		> 40						
